In ChEMBL document CHEMBL1143731, “Synthesis and pharmacological testing of polyaminoquinolines as blockers of the apamin-sensitive Ca2+-activated K+ channel (SK(Ca))” (Bioorg Med Chem, 2007):

Tests used:
[1] = biological target: Small conductance calcium-activated potassium channel protein 3 (Rattus norvegicus) (UniProt P70605); experiment: Ratio of concentration drug to dequalinium to cause 50% inhibition of SKca channel-mediated after-hypepolarization in rat sympathetic neurons; type: cell-based; details: Sympathetic neuron
Chain of Small conductance calcium-activated potassium channel protein 3 (Rattus norvegicus) (P70605 whole entry): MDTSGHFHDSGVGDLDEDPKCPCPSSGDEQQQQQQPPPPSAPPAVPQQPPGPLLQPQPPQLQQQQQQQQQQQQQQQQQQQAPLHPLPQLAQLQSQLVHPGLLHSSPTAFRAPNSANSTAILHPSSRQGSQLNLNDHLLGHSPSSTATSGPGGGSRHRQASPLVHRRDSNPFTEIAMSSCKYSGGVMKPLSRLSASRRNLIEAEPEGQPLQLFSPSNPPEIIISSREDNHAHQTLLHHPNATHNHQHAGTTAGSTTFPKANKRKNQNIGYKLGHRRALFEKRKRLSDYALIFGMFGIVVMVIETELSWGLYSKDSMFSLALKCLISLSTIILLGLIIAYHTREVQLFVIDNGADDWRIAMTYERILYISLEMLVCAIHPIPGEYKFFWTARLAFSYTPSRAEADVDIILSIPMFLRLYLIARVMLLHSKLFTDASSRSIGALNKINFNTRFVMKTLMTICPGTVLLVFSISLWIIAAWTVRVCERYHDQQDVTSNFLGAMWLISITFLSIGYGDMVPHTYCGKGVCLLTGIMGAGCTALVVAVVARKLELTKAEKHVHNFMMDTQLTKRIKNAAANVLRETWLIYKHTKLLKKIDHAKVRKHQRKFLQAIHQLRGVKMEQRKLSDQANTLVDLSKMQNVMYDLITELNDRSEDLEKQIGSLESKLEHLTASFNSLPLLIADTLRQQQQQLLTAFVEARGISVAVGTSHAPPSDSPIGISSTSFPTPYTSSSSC
Summary of the method: (§1)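 Rat sympathetic neurones (SK3 SKCa), short-term tissue culture. Action potentials evoked by depolarizing current pulses; afterhyperpolarization amplitude measured before, during and after compound applied in external solution at 2–4 concentrations, at least three neurones. Dequalinium reference in each assay. Hill fits with common Hill coefficient and maximum inhibition per assay gave IC50; EMR = test/dequalinium concentration for 50% AHP inhibition, by simultaneous weighted nonlinear least squares.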

[2] = biological target: Small conductance calcium-activated potassium channel protein 3 (Rattus norvegicus, UniProt P70605); experiment: Inhibition of SKca channel-mediated after-hypepolarization in rat sympathetic neurons; type: cell-based, Sympathetic neuron; summary of the method: as §1
Chain of Small conductance calcium-activated potassium channel protein 3 (P70605 whole entry): as above

c1ccc2c(c1)c1cc[n+]2CCCCC[n+]2ccc(c3ccccc32)NCCCCCN1
EMR [1]: 0.003

c1ccc2c(NCCCNCc3cc(OCCCNc4ccnc5ccccc45)cc(OCCCNc4ccnc5ccccc45)c3)ccnc2c1
EMR [1]: 0.48
IC50 [2]: 360 nM

N=C(N)NCCCNC(=O)/C=C\C(=O)N(CCCCCCCCN)CCCNC(=N)N
IC50 [2]: > 30000 nM

N=C(N)NCCCNC(=O)/C=C/C(=O)N(CCCNC(=N)N)Cc1ccc(-c2ccc(CN)cc2)cc1
EMR [1]: 33
IC50 [2]: 17000 nM

c1cc2cc(c1)C[n+]1ccc(c3ccccc31)NCc1ccc(cc1)CNc1cc[n+](c3ccccc13)C2
EMR [1]: 0.01

Cc1cc(N)c2ccccc2[n+]1CCCCCCCCCC[n+]1c(C)cc(N)c2ccccc21
EMR [1]: 1

c1ccc2c(NCCCNc3cc(OCCCNc4ccnc5ccccc45)cc(OCCCNc4ccnc5ccccc45)c3)ccnc2c1
EMR [1]: 0.26
IC50 [2]: 220 nM

N=C(N)NCc1ccc(/C=C\c2ccc(CNC(=N)N)cc2)cc1
EMR [1]: 59

c1ccc2c(NCCCCCN(CCCNc3ccnc4ccccc34)Cc3cc(OCCCNc4ccnc5ccccc45)cc(OCCCNc4ccnc5ccccc45)c3)ccnc2c1
EMR [1]: 0.23
IC50 [2]: 130 nM

c1cc(OCCCNc2ccnc3ccccc23)c(OCCCNc2ccnc3ccccc23)c(OCCCNc2ccnc3ccccc23)c1
EMR [1]: 0.23
IC50 [2]: 130 nM

Nc1cc[n+](CCCC=C(CCCC[n+]2ccc(N)c3ccccc32)CCCC[n+]2ccc(N)c3ccccc32)c2ccccc12
EMR [1]: 0.1

c1ccc2c(NCCCCCN(CCCNc3ccnc4ccccc34)c3cc(OCCCNc4ccnc5ccccc45)cc(OCCCNc4ccnc5ccccc45)c3)ccnc2c1
EMR [1]: 0.17
IC50 [2]: 93 nM

c1ccc2c(NCCCOc3ccc(CCNc4ccnc5ccccc45)cc3OCCCNc3ccnc4ccccc34)ccnc2c1
EMR [1]: 0.31
IC50 [2]: 270 nM

N=C(N)NCCCNC(=O)/C=C/C(=O)N(CCCCCCCCN)CCCNC(=N)N
IC50 [2]: 27000 nM

NC(N)=NCc1ccc(/C=C\c2ccc(CN=C(N)N)cc2)cc1
IC50 [2]: 25000 nM

NCCCCCCCCN(CCCNc1ccnc2ccccc12)C(=O)/C=C/C(=O)NCCCNc1ccnc2ccccc12
EMR [1]: 0.59
IC50 [2]: 490 nM

CC[n+]1ccc(NCCCOc2cccc(OCCCNc3cc[n+](CC)c4ccccc34)c2OCCCNc2cc[n+](CC)c3ccccc23)c2ccccc21
EMR [1]: 0.16
IC50 [2]: 86 nM
